Data set [1] relates to free cortisol. It counts as in vivo, human. The note with it: oral methylprednisolone 16 mg once daily. A digest of the protocol:
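In a single-centre, open-label, parallel-group study, healthy adults (18-50 years, BMI 18.5-30 kg/m2, 51-99 kg, confined on site) took methylprednisolone orally at 16 mg once daily for 15 days. The dose was then tapered to 8 mg daily for 2 days and 4 mg daily for 2 days. Blood for plasma free cortisol was drawn predose and 0.25–24 h postdose on days 1 and 15.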

The test system of data set [2] is free steroidogenic exposure. As to the kind of experiment: Steroidogenic exposure and methylprednisolone/prednisone dose equivalence. It counts as in vivo, human. The note with it: methylprednisolone 16 mg once daily; derived by equation 2 (5 × AUCτ + AUECτ). The essentials: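 Steady-state data came from day 15 of oral methylprednisolone at 16 mg once daily. Free methylprednisolone AUCτ (noncompartmental) and free cortisol AUECτ over one dosing interval were combined by integrating the per-timepoint free steroidogenic concentration equation. Weekly free cortisol exposure was converted to methylprednisolone-equivalent dose, assuming dose-proportionality. Prednisone equivalents used a coefficient of 1.25.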

For data set [3] the following is noted: cited from earlier work.
Data set [4] in a line: PK of ACTH1-24 after synthetic ACTH1-24 depot, phase 1 study. It counts as in vivo, human. The following applies: postdosing of synthetic ACTH1-24 depot.

Regarding `C[C@H]1C[C@@H]2[C@H]([C@@H](O)C[C@@]3(C)[C@H]2CC[C@]3(O)C(=O)CO)[C@@]2(C)C=CC(=O)C=C12` [methylprednisolone], the “endogenous cortisol after administration” value in data set [1] is recorded as “negligible”. For the same compound, in data set [2], the “free steroidogenic exposure at steady state (AUECτSG)” value was 305 ng·h/mL. Moreover, the “potency of systemic action relative to cortisol” value in data set [3] was 5 times.
Regarding “ACTH1-24: the first 24 amino acids of adrenocorticotropic hormone; analyte measured in plasma after synthetic ACTH1-24 depot”, the “time by which plasma concentrations fell below the quantification limit” value in data set [4] was less than 24 h.

(Values after paper PMC8359281 (Clinical Pharmacology in Drug Development, 2020).)
